Among the data in ChEMBL document CHEMBL1140019, “Primary amides as selective inhibitors of cathepsin K” (Bioorg Med Chem Lett, 2007) are IC50 values, retold here.

For one test, the target named is Cathepsin K (Homo sapiens, UniProt P43235). As to the kind of experiment: Inhibition of humanized rabbit cathepsin K. In outline:
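IC50 was measured against the humanized rabbit enzyme and is the mean of at least four independent titrations, reported with SEM.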

The target of the next test is Cathepsin B (Homo sapiens, UniProt P07858). As to the kind of experiment: Inhibition of human cathepsin B.
The target of a further test is Cathepsin S (Homo sapiens, UniProt P25774). As to the kind of experiment: Inhibition of human cathepsin S.
A further test has as its target Procathepsin L (Homo sapiens, UniProt P07711). As to the kind of experiment: Inhibition of human cathepsin L.

As a reminder, the IC50 is the concentration at which inhibition is half-maximal. Lower therefore signals higher potency.

Each structure is given as a SMILES string.

Chain of Procathepsin L (P07711 whole entry): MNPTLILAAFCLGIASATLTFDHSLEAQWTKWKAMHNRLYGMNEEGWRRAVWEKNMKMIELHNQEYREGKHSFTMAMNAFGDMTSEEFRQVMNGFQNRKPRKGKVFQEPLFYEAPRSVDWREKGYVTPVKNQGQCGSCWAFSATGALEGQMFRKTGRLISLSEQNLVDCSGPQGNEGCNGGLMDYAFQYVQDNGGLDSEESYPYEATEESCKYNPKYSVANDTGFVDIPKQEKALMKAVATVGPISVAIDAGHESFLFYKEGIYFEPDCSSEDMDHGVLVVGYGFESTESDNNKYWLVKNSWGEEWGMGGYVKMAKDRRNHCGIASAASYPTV
Chain of Cathepsin S (P25774 whole entry): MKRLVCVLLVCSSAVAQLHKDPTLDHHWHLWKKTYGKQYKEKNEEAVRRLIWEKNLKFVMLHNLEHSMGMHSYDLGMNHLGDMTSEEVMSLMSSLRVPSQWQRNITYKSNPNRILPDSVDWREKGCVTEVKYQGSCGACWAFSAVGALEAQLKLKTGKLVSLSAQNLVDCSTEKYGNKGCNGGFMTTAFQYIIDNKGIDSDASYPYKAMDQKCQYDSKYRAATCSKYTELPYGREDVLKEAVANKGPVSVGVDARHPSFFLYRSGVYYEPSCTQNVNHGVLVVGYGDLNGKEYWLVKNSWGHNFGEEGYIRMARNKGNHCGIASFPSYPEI

Turning to `CSCC[C@H](NC(=O)[C@H](CC(C)C)N[C@@H](c1ccc(-c2ccc(S(C)(=O)=O)cc2)cc1)C(F)(F)F)C(=O)NCC(F)(F)F`, the IC50 at Cathepsin K was found to be 277 nM.

`CSCC[C@H](NC(=O)[C@H](CC(C)C)N[C@@H](c1ccc(-c2ccc(S(C)(=O)=O)cc2)cc1)C(F)(F)F)C(=O)O` displayed an IC50 against Cathepsin K of 120 nM.

`CC(C)C[C@H](N[C@@H](c1ccc(-c2ccc(S(C)(=O)=O)cc2)cc1)C(F)(F)F)C(=O)N[C@@H](C)C#N` showed an IC50 on Cathepsin K of 0.9 nM.

Turning to `CNC(=O)[C@H](CCSC)NC(=O)[C@H](CC(C)C)N[C@@H](c1ccc(-c2ccc(S(C)(=O)=O)cc2)cc1)C(F)(F)F`, half-maximal inhibition at Cathepsin K (IC50) was put at 67 nM.

`COC(=O)[C@H](CCSC)NC(=O)[C@H](CC(C)C)N[C@@H](c1ccc(-c2ccc(S(C)(=O)=O)cc2)cc1)C(F)(F)F` yielded an IC50 against Cathepsin K of 27 nM.

On Cathepsin K, `CC(C)C[C@H](N[C@@H](c1ccc(-c2ccc(S(C)(=O)=O)cc2)cc1)C(F)(F)F)C(=O)N[C@@H](CCc1ccccc1)C(N)=O` registered an IC50 of 273 nM.

In turn, `CSCC[C@H](NC(=O)[C@H](CC(C)C)N[C@@H](c1ccc(-c2ccc(S(C)(=O)=O)cc2)cc1)C(F)(F)F)C(=O)N(C)C` came in with an IC50 against Cathepsin K of 1050 nM.

Turning to `CC(C)C[C@H](N[C@@H](c1ccc(-c2ccc(S(C)(=O)=O)cc2)cc1)C(F)(F)F)C(=O)N[C@@H](Cc1ccccc1)C(N)=O`, the IC50 against Cathepsin B is more than 100 µM; at Cathepsin S it was 66.7 µM; on Cathepsin K, 10 nM; at Procathepsin L it was 17 µM.

`CSC[C@H](NC(=O)[C@H](CC(C)C)N[C@@H](c1ccc(-c2ccc(S(C)(=O)=O)cc2)cc1)C(F)(F)F)C(N)=O`: inhibition at Cathepsin K was half-maximal at 66 nM (IC50).

For `CSCC[C@H](NC(=O)[C@H](CC(C)C)N[C@@H](c1ccc(-c2ccc(S(C)(=O)=O)cc2)cc1)C(F)(F)F)C(N)=O`, the IC50 is more than 100 µM at Cathepsin B, 76.9 µM at Cathepsin S, 13 nM against Cathepsin K and 55.7 µM against Procathepsin L.

Compound `CC(C)C[C@H](N[C@@H](c1ccc(-c2ccc(S(C)(=O)=O)cc2)cc1)C(F)(F)F)C(=O)N[C@H](C#N)Cc1ccccc1` showed an IC50 on Cathepsin K of 0.6 nM.

In turn, `CSCC[C@@H](C#N)NC(=O)[C@H](CC(C)C)N[C@@H](c1ccc(-c2ccc(S(C)(=O)=O)cc2)cc1)C(F)(F)F` came in with an IC50 on Cathepsin K of 0.2 nM.

The compound `CC(C)C[C@H](N[C@@H](c1ccc(-c2ccc(S(C)(=O)=O)cc2)cc1)C(F)(F)F)C(=O)N[C@H](Cc1ccccc1)C(N)=O` came in with an IC50 against Cathepsin K of 6070 nM.

The compound `CSCC[C@H](NC(=O)[C@H](CC(C)C)N[C@@H](c1ccc(-c2ccc(S(C)(=O)=O)cc2)cc1)C(F)(F)F)C(C)=O` registered an IC50 against Cathepsin K of 41 nM.

Turning to `CSCC[C@H](NC(=O)[C@H](CC(C)C)N[C@@H](c1ccc(-c2ccc(S(C)(=O)=O)cc2)cc1)C(F)(F)F)C(=O)NS(C)(=O)=O`, inhibition against Cathepsin K was half-maximal at 238 nM (IC50).

`CC(C)C[C@H](N[C@@H](c1ccc(-c2ccc(S(C)(=O)=O)cc2)cc1)C(F)(F)F)C(=O)N[C@@H](C)C(N)=O`: inhibition at Cathepsin K was half-maximal at 174 nM (IC50).

On to `CC(C)C[C@H](N[C@@H](c1ccc(-c2ccc(S(C)(=O)=O)cc2)cc1)C(F)(F)F)C(=O)N[C@@H](CS(C)(=O)=O)C(N)=O`, for which half-maximal inhibition at Cathepsin K (IC50) required 109 nM.

For `CSCC[C@H](NC(=O)[C@H](CC(C)C)N[C@@H](c1ccc(-c2ccc(S(C)(=O)=O)cc2)cc1)C(F)(F)F)C(=O)NCc1ccccc1`, on Cathepsin K, the IC50 was 87 nM.

In the case of `CC(C)C[C@H](N[C@@H](c1ccc(-c2ccc(S(C)(=O)=O)cc2)cc1)C(F)(F)F)C(=O)NCC(N)=O`, the half-maximal inhibitory concentration (IC50) at Cathepsin B was more than 100 µM; on Cathepsin S, 41.1 µM; against Cathepsin K it was 238 nM; at Procathepsin L, 63.1 µM.

Compound `CC(C)C[C@H](N[C@@H](c1ccc(-c2ccc(S(C)(=O)=O)cc2)cc1)C(F)(F)F)C(=O)NCC#N` displayed an IC50 on Cathepsin K of 0.2 nM.

`CC(C)C[C@H](N[C@@H](c1ccc(-c2ccc(S(C)(=O)=O)cc2)cc1)C(F)(F)F)C(=O)N[C@@H](CCS(C)(=O)=O)C(N)=O` yielded an IC50 on Cathepsin K of 151 nM.
